From ChEMBL document CHEMBL1155083, “Piperazine sulfonamides as potent, selective, and orally available 11beta-hydroxysteroid dehydrogenase type 1 inhibitors with efficacy in the rat cortisone-induced hyperinsulinemia model” (J Med Chem, 2008) come the findings set out here.

Active and inactive are the calls of the source. The calls are words filed in the database; no cut-off is given here.

The target in series [1] is 11-beta-hydroxysteroid dehydrogenase 1 (Homo sapiens, UniProt P28845). The series can be described thus: Inhibition of human 11betaHSD1 expressed in CHO cells by cell based assay.
Series [2] concerns the target T1, 11-beta-hydroxysteroid dehydrogenase 1 (Mus musculus, UniProt P50172). The series can be described thus: Inhibition of mouse 11betaHSD1 expressed in CHO cells by cell based assay.
Series [3] is described as follows: Clearance in mouse at 2 mg/kg, iv. The arrangement: dose 2 mg/kg, route intravenous. The note with it: in vivo. The class given is ADME, organism-based.
Series [4] is described as follows: Oral bioavailability in mouse at 30 mg/kg. Format: ADME, organism-based. The note with it: in vivo.
Series [5] deals with Mus musculus. The series can be described thus: Ex vivo inhibition of 11betaHSD1 in C57BL/6 mouse assessed as conversion of [3H]cortisone to [3H]cortisole in liver at 30 mg/kg, po. Format: functional. To be noted: C57BL/6, Liver. The method, boiled down: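 Mice dosed orally; sacrificed 5 h after dosing. Liver samples taken and 11β-HSD1 conversion of cortisone to cortisol measured; percent inhibition reported.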

Series [6] is described as follows: Cmax in Sprague-Dawley rat at 30 mg/kg, po. The note with it: in vivo. The arrangement: dose 30 mg/kg, route oral. The class given is ADME, organism-based. The method, boiled down: (§1)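 Oral PK in rats; single dose 30 mg/kg by gavage, formulated in 0.5% methyl cellulose/2% Tween; plasma exposure reported as Cmax (ng/mL) and AUC (ng·h/mL).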
Series [7] can be described thus: AUC in Sprague-Dawley rat at 30 mg/kg, po. Format: ADME, organism-based. Details: dose 30 mg/kg, route oral. To be noted: plasma. Put shortly: as §1
Series [8] deals with Rattus norvegicus. Nature of the series: Ex vivo inhibition of 11betaHSD1 in Sprague-Dawley rat assessed as conversion of [3H]cortisone to [3H]cortisole in liver at 30 mg/kg, po after 2 hrs. Format: functional.
The test system of series [9] is Rattus norvegicus. The series can be described thus: Effect on cortisone-induced Sprague-Dawley rat hyperinsulinemia model assessed as reduction in insulin at 30 mg/kg, bid after 7 days. Format: functional. The arrangement: scale not given: the % may be the effect or the level left. The method, boiled down:
(§2)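 Male SD rats given cortisone in drinking water (2 mg/mL); inhibitors dosed orally b.i.d. for 7 days. On day 7, body weight, food intake, liquid consumption, plasma glucose and serum insulin were measured; insulin reduction expressed as percent.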

In series [10] the target is 11-beta-hydroxysteroid dehydrogenase 1 (Rattus norvegicus, UniProt P16232). Nature of the series: Inhibition of rat 11betaHSD1. The method, boiled down:
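Potency against rat enzyme measured in a cell-based assay using CHO cells expressing rat 11β-HSD1; IC50 reported.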

In series [11] the target is T1, 11-beta-hydroxysteroid dehydrogenase 1. Nature of the series: Inhibition of C57BL/6 mouse 11betaHSD1 in presence of human serum.
Series [12] deals with T2, 11-beta-hydroxysteroid dehydrogenase type 2 (Homo sapiens) (UniProt P80365).
T2 sequence (whole entry): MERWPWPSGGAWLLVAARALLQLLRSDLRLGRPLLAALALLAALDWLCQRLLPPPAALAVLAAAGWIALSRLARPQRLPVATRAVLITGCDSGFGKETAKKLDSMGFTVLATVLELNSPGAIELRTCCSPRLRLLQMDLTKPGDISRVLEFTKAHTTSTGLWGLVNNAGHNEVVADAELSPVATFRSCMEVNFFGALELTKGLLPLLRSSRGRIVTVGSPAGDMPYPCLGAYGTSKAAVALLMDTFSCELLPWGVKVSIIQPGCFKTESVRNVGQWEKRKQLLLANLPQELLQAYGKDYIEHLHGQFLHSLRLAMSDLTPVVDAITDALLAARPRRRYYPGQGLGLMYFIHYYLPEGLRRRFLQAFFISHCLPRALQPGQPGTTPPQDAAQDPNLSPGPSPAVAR
The series can be described thus: Inhibition of 11betaHSD2 at 100 uM by cell based assay.

The species entered for series [13] is Rattus norvegicus. Nature of the series: Effect on glucose level in cortisone-induced Sprague-Dawley rat hyperinsulinemia model. The class given is functional, organism-based. The method, boiled down:
as §2

A short description of series [14]: Metabolic stability assessed as half life in mouse liver microsomes. A general note: Liver microsomes are a subcellular fraction often used to study metabolism.
Series [15] concerns Rattus norvegicus. The series can be described thus: Effect on cortisone-induced Sprague-Dawley rat hyperinsulinemia model assessed as reduction in insulin at 60 mg/kg, bid after 7 days. The class given is functional. Details: scale not given: the % may be the effect or the level left. The method, boiled down: as §2
Series [16] concerns Mus musculus. The series can be described thus: Ex vivo inhibition of 11betaHSD1 in C57BL/6 mouse assessed as conversion of [3H]cortisone to [3H]cortisole in liver at 10 mg/kg, po. The class given is functional. The note with it: C57BL/6, Liver.

T1 sequence (P50172 whole entry): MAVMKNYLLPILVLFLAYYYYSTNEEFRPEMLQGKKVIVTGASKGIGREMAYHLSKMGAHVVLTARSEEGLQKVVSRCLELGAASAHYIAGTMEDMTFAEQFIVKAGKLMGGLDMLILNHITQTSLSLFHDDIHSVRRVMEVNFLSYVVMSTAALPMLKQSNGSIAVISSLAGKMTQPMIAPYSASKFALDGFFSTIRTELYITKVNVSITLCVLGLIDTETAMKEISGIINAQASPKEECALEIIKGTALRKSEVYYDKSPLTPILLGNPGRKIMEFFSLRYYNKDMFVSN
Sequence of 11-beta-hydroxysteroid dehydrogenase 1 (Rattus norvegicus, UniProt P16232) (P16232 whole entry): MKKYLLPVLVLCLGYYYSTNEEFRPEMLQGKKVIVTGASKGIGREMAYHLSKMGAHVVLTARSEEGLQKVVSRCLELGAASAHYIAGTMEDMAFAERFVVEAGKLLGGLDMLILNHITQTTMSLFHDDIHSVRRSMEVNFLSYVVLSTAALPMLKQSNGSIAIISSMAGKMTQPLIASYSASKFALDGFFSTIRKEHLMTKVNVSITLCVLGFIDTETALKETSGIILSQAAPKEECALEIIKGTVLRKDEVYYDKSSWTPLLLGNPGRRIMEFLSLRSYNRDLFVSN
Sequence of 11-beta-hydroxysteroid dehydrogenase 1 (Homo sapiens, UniProt P28845) (P28845 whole entry): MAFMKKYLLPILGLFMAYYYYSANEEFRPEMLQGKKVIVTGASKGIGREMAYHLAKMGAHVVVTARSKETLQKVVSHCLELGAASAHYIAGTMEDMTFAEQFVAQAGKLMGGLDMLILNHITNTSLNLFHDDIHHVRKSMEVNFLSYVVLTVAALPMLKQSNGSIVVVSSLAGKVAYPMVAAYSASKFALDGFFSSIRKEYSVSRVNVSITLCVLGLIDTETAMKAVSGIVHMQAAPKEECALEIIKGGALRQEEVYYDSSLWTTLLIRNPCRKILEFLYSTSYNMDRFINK

Consider `C[C@@H]1CN(c2ccc(F)cc2C(F)(F)F)CCN1S(=O)(=O)c1cccc(OC(C)(C)C(=O)O)c1`, for which the IC50 (usually the concentration that inhibits the measured activity by half) in series [1] came to 300 nM; in series [2], 37 nM; in series [10], 110 nM; in series [11], 130 nM. In series [3], the clearance (as a rule, the rate of elimination divided by the concentration) was found to be 25 mL/min/kg. In addition, in series [4], the bioavailability (usually the share of a dose that reaches the circulation, judged against a reference dose that is usually intravenous) turned out to be 100%. Moreover, the values for the inhibition in vivo at 30 mg/kg in the series with Mus musculus [5] and with Rattus norvegicus [8] were 38% and 35%, respectively. Moreover, the highest level in series [6] (Cmax) was 9180 ng/mL. Further, the area under the curve (AUC) (as a rule, the area under the concentration-time curve, a measure of exposure) in series [7] is 51100 ng·h/mL. Moreover, in the series on Rattus norvegicus [9], the Activity is 30%. Moreover, the outcome (in series [12]; in the series listed under Rattus norvegicus [13]) was inactive. In series [14], the half-life – broadly, the time in which the quantity being followed falls by half – is more than 30 min.
Consider `C[C@@H]1CN(c2ccc(F)cc2C(F)(F)F)CCN1S(=O)(=O)c1cccc(N2CCN(C)CC2)c1`, for which the IC50 worked out at 21 nM in series [1], 12 nM in series [2], 42 nM in series [10] and 28 nM in [11]. This molecule came in with a clearance in series [3] of 36 mL/min/kg. In [4], this molecule came in with a bioavailability of 79%. In addition, the inhibition in vivo (as a rule, the drop in the measured response relative to a control, in per cent) at 30 mg/kg in the series with Mus musculus [5] amounted to 45%; in the series with Rattus norvegicus [8], 32%. Further, the highest concentration (Cmax) (in general, the highest concentration seen after dosing) in series [6] stood at 246 ng/mL. The AUC in [7] was 2280 ng·h/mL. In addition, the Activity in the series on Rattus norvegicus [15] is reported as 11%. For the same molecule, the result (in series [12]; in the series filed under Rattus norvegicus [13]) was inactive. Besides, the half-life in series [14] was 15 min.
With `C[C@@H]1CN(c2ccc(F)cc2C(F)(F)F)CCN1S(=O)(=O)c1cccc(N2CCC(O)C2)c1` (stereo partly specified), the IC50 is 10 nM in series [1], 13 nM in [2], 13 nM in [10] and 11 nM in series [11]. In series [3], this molecule displayed a clearance of 54 mL/min/kg. This molecule also displayed a bioavailability in [4] of 9%. The inhibition in vivo at 30 mg/kg in the series with Mus musculus [5] was 47%; with Rattus norvegicus [8], 62%. The highest level in series [6] (Cmax) was 185 ng/mL. Besides, the AUC in series [7] was 1040 ng·h/mL. For the same molecule, the Activity in the series on Rattus norvegicus [15] is 19%. Further, the result (in series [12]; in the series filed under Rattus norvegicus [13]) was inactive. Further, the half-life in series [14] amounted to 11 min.
On to `C[C@@H]1CN(c2ccc(F)cc2C(F)(F)F)CCN1S(=O)(=O)c1cccc(-n2cncn2)c1`, for which the 50% inhibitory concentration (IC50) came to 26 nM in series [1], 10 nM in [2], 81 nM in [10] and 42 nM in series [11]. The molecule also had a clearance in [3] of 13 mL/min/kg. The bioavailability in series [4] came out at 34%. For the same molecule, the inhibition in vivo at 10 mg/kg in the series with Mus musculus [16] is 44%. Further, the Cmax in series [6] was found to be 149 ng/mL. Besides, the AUC in series [7] is 1040 ng·h/mL. Moreover, the inhibition in vivo at 30 mg/kg in the series with Rattus norvegicus [8] was found to be 59%. Moreover, the Activity with Rattus norvegicus [15] is listed as 34%. Also, the outcome (in [12]; in the series listed under Rattus norvegicus [13]) was inactive. Besides, the half-life in [14] was found to be 12 min.
